dFosB act – activators of delta FosB homodimer, primary screen, biochemical, fluorescence polarization, TAMRA-CDK5 oligo, single point; actives 0.99% (n = 340,000); Protein FosB (Mus musculus), P13346; purified delta FosB; percent of positive-control signal above neutral wells; AID 493131, 2011; activation, % at 25 µM;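 active = mean activation above about 17%, with every replicate also reaching it, limit read from the data, passing the limit was not always enough; inconclusive = only one of the two conditions met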
CDK5 inh – inhibitors of human CDK5/p35 kinase, primary screen, biochemical, single concentration; Cyclin-dependent kinase 5 (Homo sapiens) + Cyclin-dependent kinase 5 activator 1 (Homo …; Recombinant CDK5/p35, ADP-Glo luminescence, 60 min; actives 0.01% (n = 330,000); inhibition, % at 10 µM;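 active = highest replicate inhibition of at least 50% and at least 75% of replicates reaching 50%; inconclusive = only one of the two criteria met; inactive = both criteria failed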
Target sequence (Q00535 whole entry, looked up): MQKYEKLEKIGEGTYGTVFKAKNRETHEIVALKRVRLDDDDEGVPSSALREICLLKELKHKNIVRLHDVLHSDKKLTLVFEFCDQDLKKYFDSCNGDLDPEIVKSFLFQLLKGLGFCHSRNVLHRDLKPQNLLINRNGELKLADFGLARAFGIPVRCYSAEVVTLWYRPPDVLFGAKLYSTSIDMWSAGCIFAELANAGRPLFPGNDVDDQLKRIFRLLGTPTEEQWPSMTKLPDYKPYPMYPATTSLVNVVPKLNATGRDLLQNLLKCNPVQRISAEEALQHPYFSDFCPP
Target sequence (Q15078 whole entry, looked up): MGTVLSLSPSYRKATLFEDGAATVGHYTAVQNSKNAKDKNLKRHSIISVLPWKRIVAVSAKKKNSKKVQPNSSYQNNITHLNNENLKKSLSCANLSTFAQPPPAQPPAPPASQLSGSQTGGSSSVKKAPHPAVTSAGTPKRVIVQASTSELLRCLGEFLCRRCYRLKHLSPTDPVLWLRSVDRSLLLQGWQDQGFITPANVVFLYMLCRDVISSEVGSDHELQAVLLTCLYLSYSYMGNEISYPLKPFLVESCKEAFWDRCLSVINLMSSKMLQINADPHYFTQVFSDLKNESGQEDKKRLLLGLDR
Rtt109 HAT inh – inhibitors of C. albicans Rtt109/Vps75 HAT, primary screen, biochemical, ThioGlo CoA-SH fluorescence, plate reader; purified Rtt109/Vps75, 4 h; inhibition, % at 34.9 µM; actives 0.16% (n = 330,000);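 active = inhibition of at least 50% in every replicate; inconclusive = best replicate reaches 50% inhibition but some replicates fall short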
CAL PDZ FP-1 – untagged CAL PDZ binding inhibitors, primary screen, biochemical, fluorescence polarization, HTS | inhibition, % at 24.9 µM | actives 0.92% (n = 300,000) | AID 602252, 2012 | purified CAL PDZ, TMR-peptide fluorescence polarization, 1 h;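 active = mean inhibition of at least 30% with at least half of replicates also reaching 30%; inconclusive = no clear call, values can overlap the other calls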
DYRK1A inh – rat Dyrk1A kinase inhibitors, primary screen, biochemical, single point, plate reader. Dual specificity tyrosine-phosphorylation-regulated kinase 1A (Rattus norvegicus), Q63470. ADP-Glo luminescence, NFATc1 peptide. inhibition, % at 12.5 µM. actives 0.43% (n = 310,000). AID 504441, 2011; in the data active = inhibition above about 50%
CAL PDZ FP-2 – CAL PDZ peptide-binding inhibitors, primary screen, biochemical, fluorescence polarization, Cer-tagged CAL PDZ, HTS; purified CAL PDZ, TMR-peptide fluorescence polarization, 1 h; inhibition, % at 20 µM; actives 0.02% (n = 330,000); AID 504414, 2011;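 active = highest replicate inhibition of at least 40%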
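Material: tagged CAL PDZ protein CerCALP, purified; buffer or medium: sodium phosphate/NaCl buffer pH 7.4 with TCEP, IgG, Thesit; also added: fluorescent TMR peptide probe; schedule: 1 h incubation at room temperature before polarization reading; technique: fluorescence polarization from S- and P-plane intensities, G-factor corrected; control set: unlabelled peptide and DMSO controls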
Each line names hits and unclear results; the compound was inactive in the other large screens; ! = a repeat was not active. Shown are actives, neighbours in structure and some others; about 2.2% of the full set was active somewhere.

O=C(CSc1nc2c(sc3ccccc32)c(=O)n1Cc1ccccc1)NCC1CCCO1 (stereo not given)	CAL PDZ FP-2 89
Cn1c(CN2CCCC2)nc2cc(NC(=O)COc3ccc(Cl)cc3)ccc21	none (no result: Rtt109 HAT inh, DYRK1A inh)
Nc1cccc(-c2c[nH]c3ncc(-c4cccnc4)cc23)c1	DYRK1A inh 77.4
CCC(C)c1ccc(C2C3=C(Nc4nc(N)[nH]c(=O)c42)c2ccccc2C3=O)cc1 (stereo not given)	dFosB act 33
Cc1cccnc1NC(=O)c1ccc(Cl)c(S(=O)(=O)N2CCCCCC2)c1	none
C=CCn1c(O)c(N=NC(=O)CNC(=O)/C=C/c2ccc(OC)cc2)c2ccccc21	CAL PDZ FP-1 59.0
CCOc1ccccc1NC(=O)c1nnn(CC(=O)Nc2cc(C)cc(C)c2)c1N	dFosB act 25.5 (no result: CDK5 inh, DYRK1A inh)
Cc1ccc(-c2nc(C)sc2CC(=O)OCC(=O)Nc2ccc(F)c(Cl)c2)cc1	CAL PDZ FP-1 54.3
COc1ccc(NC(=O)N2CCC(c3nc4ccccc4[nH]3)CC2)cc1	none
CCOc1ccc(N2CC(C(=O)Nc3cccc(S(=O)(=O)NC4=NCCC4)c3)CC2=O)cc1 (stereo not given)	CAL PDZ FP-1 45
CC(C)Cn1c(N)c(C(=O)COC(=O)c2cc(F)cc(F)c2)c(=O)n(C)c1=O	CAL PDZ FP-1 35.6
COc1ccccc1OCC(O)Cn1nc(C)cc1C (stereo not given)	CAL PDZ FP-1 74.1
Cc1ccc(C)c(-n2cc(CNCCc3cnccn3)c(-c3ccccc3)n2)c1	CAL PDZ FP-1 52.8
COCN(C#N)c1nc(N(C)C)nc(N(C)C)n1	CAL PDZ FP-1 97.4 (no result: Rtt109 HAT inh)
CCN(CC)CC(=O)Nn1c(C)nc2c(ncn2-c2ccccc2)c1=O	CAL PDZ FP-1 51.4
O=C(COc1cccc2cccnc12)N/N=C/c1ccc(O)cc1	dFosB act 19
O=C(N/N=C/c1cccs1)c1cc(-c2cccc3ccccc23)n[nH]1	none
COc1ccc(CC(=O)Oc2ccc(C(C)(C)C)cc2)cc1S(=O)(=O)N1CCOCC1	none
Cc1ccc(S(=O)(=O)CCC(=O)Nc2cccc(S(=O)(=O)N3CCCCCC3)c2)cc1	CAL PDZ FP-1 32
CCN(CC)c1ccc(/C=N/N2CCN(c3ccccn3)CC2)cc1	CAL PDZ FP-1 42.6 (no result: DYRK1A inh)
Cc1ccc(C(=O)N2CCC(N3CCC(C(=O)N4CCOCC4)CC3)CC2)cc1C	CAL PDZ FP-1 73.6
CCCCN(Cc1nc2ccccc2c(=O)[nH]1)C(=O)CN1C(=O)NC2(CCCCC2)C1=O	none
N=c1c2c(ncn1CCCO)Oc1cc(O)ccc1C2c1ccccc1 (stereo not given)	CAL PDZ FP-1 39
CSCCC(NC(=O)/C(=C/c1ccco1)NC(=O)c1ccc(Br)o1)C(=O)O (stereo not given)	none (no result: Rtt109 HAT inh)
O=S(=O)(c1ccc(SCCOc2ccc(F)cc2)nc1)N1CCCC1	none (no result: DYRK1A inh)
COc1ccc(Br)c(C(=O)Nc2ccc(F)cc2)c1	CAL PDZ FP-1 39.7
COCCN(C(=O)COC(=O)C(C)(C)Oc1ccc(Cl)cc1)c1c(N)n(Cc2ccccc2)c(=O)[nH]c1=O	none (no result: CAL PDZ FP-1)
CN(C)/C=C1/C=C(C=O)OC1=O	none
CCOc1ccccc1Nc1nnc(SCC(=O)Nc2cccc(S(=O)(=O)NC3=NCCCCC3)c2)s1	none
COc1ccc(C2c3ccc(O)cc3Oc3ncn(CCN4CCOCC4)c(=N)c32)cc1 (stereo not given)	none
COC(=O)c1ccc(OS(=O)(=O)N(C)C)cc1	none
CCOC(=O)c1cc2cc3ccccc3cc2[nH]1	none
CCOC(=O)/C(N)=C/c1ncc(C(F)(F)F)cc1Cl	none (no result: CAL PDZ FP-2)
CCOC(=O)c1[nH]c2ccc(C)cc2c1NC(=O)CN1CCCCC1	none
CCCc1nc(SCC(=O)N2CCC(Cc3ccccc3)CC2)c2c(=O)n(C)c(=O)n(C)c2n1	none
O=C(CSc1nnc(CNC(=O)c2ccccc2F)o1)NCc1ccco1	CAL PDZ FP-1 62
COc1c(Cl)cc(Br)c(OC)c1C(=O)NC(=O)Nc1nc(C)cc(C)n1	CAL PDZ FP-1 82.8
Cc1ccc(NC(=O)c2ccc(NCCN)c([N+](=O)[O-])c2)cc1Cl	dFosB act 39.0
CN(C)c1cccc(C(=O)OCC(=O)Nc2ccccc2-c2ccccc2)c1	none
O=C(OCc1csc(-c2ccccc2)n1)C1=NN(c2ccccc2)C(=O)CC1	CAL PDZ FP-1 31 (no result: DYRK1A inh)
CN(c1ccc([N+](=O)[O-])cc1C(N)=O)C1CCCCC1	none (no result: CAL PDZ FP-1)
Cc1cc2[nH]c(=O)c(=O)[nH]c2cc1S(=O)(=O)NC1CCCCC1C (stereo not given)	DYRK1A inh 57 (no result: CAL PDZ FP-1)
C[C@H]1CCC(=O)N([C@H](COc2ccccc2)Cc2ccccc2)CC1	none
CC(CC(=O)O)CC(=O)Nc1nncs1 (stereo not given)	CAL PDZ FP-1 53
CC(/C=C1\SC(=Nc2cccnc2)NC1=O)=C\c1ccccc1	none (no result: CAL PDZ FP-1, DYRK1A inh)
CC(C)(C)Nc1nc(Cl)nc(Nc2ccccc2)n1	none
Cc1cc(-c2ccccc2)oc(=O)c1NC(=O)c1ccccc1	none
CN(CC(=O)Nc1cccc(F)c1)C(=O)c1cccnc1Sc1ccc(Cl)cc1	none
N#Cc1ccc(S(=O)(=O)N2CCc3[nH]c4ccc(F)cc4c3C2)cc1	Rtt109 HAT inh 53.6
Nc1nc(NCCCN2CCOCC2)nc(Nc2cccc(Cl)c2)c1[N+](=O)[O-]	dFosB act 63
Cc1ccc(-c2ccc(SCC(=O)c3ccccc3)nn2)cc1	none
O=C(c1nc2ccc(Cl)cn2c1CN1CCCC1)N1CCc2ccccc2C1	none (no result: CDK5 inh, DYRK1A inh)
CC(=O)Oc1ccccc1/C=C1\CCOC1=O	none
Brc1ccc(-c2noc(C3CCCCC3)n2)cc1	CAL PDZ FP-1 107.3 (no result: Rtt109 HAT inh)
Cc1ccc(S(=O)(=O)N2CCOCC2)cc1C(=O)N1CCN(c2ncccn2)CC1	CAL PDZ FP-1 51
CC(/C=C1\SC(=S)N(C(C(=O)O)c2ccccc2)C1=O)=C\c1ccccc1 (stereo not given)	Rtt109 HAT inh 66
CC1CN(C(=O)c2cccc(S(=O)(=O)Nc3cc(Cl)ccc3Cl)c2)CC(C)O1 (stereo not given)	CAL PDZ FP-1 79
CCOCCCNC(=O)N[C@@H](C)C(=O)OC	CAL PDZ FP-1 61.9 (no result: CAL PDZ FP-2)
CC1(C)CC(=O)C=C(c2cccnc2)C1	none
Cc1ccc([N+](=O)[O-])cc1N	none
c1csc(C2Nc3cccc4cccc(c34)N2)c1	dFosB act 36 (no result: CAL PDZ FP-2)
